Assays:
[1] = system: Human immunodeficiency virus 1; experiment: Antiviral activity against HIV1 mutant strain 6; type: functional, organism-based
[2] = system: Human immunodeficiency virus 1; experiment: Antiviral activity against HIV1 mutant strain 3; type: functional, organism-based
[3] = system: Human immunodeficiency virus 1; experiment: Antiviral activity against HIV1 mutant strain 5; type: functional, organism-based
[4] = system: Human immunodeficiency virus 1; experiment: Antiviral activity against HIV1 mutant strain 2; type: functional, organism-based
Procedure, shortened: (§1)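 PhenoSense phenotypic assay. Strain 2 protease carries L10I, G16A, K45V, F53L, I54V, K55N, D60E, L63P, A71V, I72K, V77I, V82F, I84V, L90M, I93L. EC50 in µM. Fold change is versus the wild-type EC50.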

[5] = system: Human immunodeficiency virus 1; experiment: Antiviral activity against HIV1 mutant strain 1; type: functional, organism-based
Procedure, shortened: (§2)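 PhenoSense phenotypic susceptibility assay on multi-drug-resistant clinical HIV-1 protease variant strains, run in parallel with a wild-type reference. EC50 read in µM. Fold change is mutant EC50 divided by wild-type EC50.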

[6] = system: Human immunodeficiency virus 1; experiment: Antiviral activity against HIV1 3B in presence of 50% human serum; type: functional, organism-based; conditions: Human immunodeficiency virus 1, 3B
[7] = system: Human immunodeficiency virus 1; experiment: Antiviral activity against HIV1 mutant strain 4; type: functional, organism-based
[8] = system: Human immunodeficiency virus 1; experiment: Antiviral activity against HIV1 3B; type: functional, organism-based; conditions: Human immunodeficiency virus 1, 3B
[9] = system: Human immunodeficiency virus 1; experiment: Antiviral activity against wild type HIV1; type: functional, organism-based
[10] = system: Human immunodeficiency virus 1; experiment: Antiviral activity against HIV1 mutant strain 7; type: functional, organism-based
Procedure, shortened: (§3)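 PhenoSense phenotypic assay. Strain 7 protease mutations include T4A, L10I, K20R, L23I, L33F, E35D, M36I, K43T, M46L. EC50 in µM. Fold change is versus the wild-type EC50.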

[11] = system: Human immunodeficiency virus 1; experiment: Ratio of EC50 for HIV1 mutant strain 6 to EC50 for wild type HIV1; type: functional
[12] = system: Human immunodeficiency virus 1; experiment: Ratio of EC50 for HIV1 mutant strain 2 to EC50 for wild type HIV1; type: functional; procedure, shortened: as §1
[13] = system: Human immunodeficiency virus 1; experiment: Ratio of EC50 for HIV1 mutant strain 1 to EC50 for wild type HIV1; type: functional; procedure, shortened: as §2
[14] = system: Human immunodeficiency virus 1; experiment: Ratio of EC50 for HIV1 mutant strain 3 to EC50 for wild type HIV1; type: functional
[15] = system: Human immunodeficiency virus 1; experiment: Ratio of EC50 for HIV1 mutant strain 5 to EC50 for wild type HIV1; type: functional
[16] = system: Human immunodeficiency virus 1; experiment: Ratio of EC50 for HIV1 mutant strain 7 to EC50 for wild type HIV1; type: functional; procedure, shortened: as §3
[17] = system: Human immunodeficiency virus 1; experiment: Ratio of EC50 for HIV1 mutant strain 4 to EC50 for wild type HIV1; type: functional
Protease = Protease (Human immunodeficiency virus 1, UniProt Q9YQ12); experiment: Inhibition of HIV1 protease
Sequence of Protease (Q9YQ12 whole entry): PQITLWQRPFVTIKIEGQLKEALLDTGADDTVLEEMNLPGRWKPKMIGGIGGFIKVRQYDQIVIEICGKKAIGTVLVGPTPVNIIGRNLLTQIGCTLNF

[18] = Metabolic stability in human liver microsomes assessed as compound remaining at 5 uM in presence of UDPGA by RP-HPLC; type: ADME, Microsome; conditions: read-out: Stability
Procedure, shortened: (§4)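 Test drug at 5 µM incubated with liver microsomes (0.5 mg/ml) plus cofactor (1 mM NADPH or 5 mM UDPGA) at 37 °C for 30 min. Residual drug measured by RP-HPLC. Values are the mean percent remaining of duplicates.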

[19] = Metabolic stability in human liver microsomes assessed as compound remaining at 5 uM in presence of NADPH by RP-HPLC; type: ADME, Microsome; conditions: read-out: Stability; procedure, shortened: as §4
[20] = Cmax in Beagle dog at 15 mg/kg, po; type: ADME, organism-based, Canis lupus familiaris; parameters: dose 15 mg/kg, route oral; conditions: in vivo
[21] = Plasma clearance in Beagle dog at 15 mg/kg, iv; type: ADME, organism-based, Canis lupus familiaris; parameters: dose 15 mg/kg, route intravenous
[22] = Tmax in Beagle dog at 15 mg/kg, po; type: ADME, organism-based, Canis lupus familiaris; parameters: dose 15 mg/kg, route oral; conditions: in vivo
Liver [23] = experiment: Metabolic stability in dog liver microsomes assessed as compound remaining in presence of NADPH by RP-HPLC; type: ADME, Canis lupus familiaris, Microsome; procedure, shortened: as §4
[24] = Volume of distribution at steady state in Beagle dog at 15 mg/kg, iv; type: ADME, organism-based, Canis lupus familiaris; parameters: dose 15 mg/kg, route intravenous; conditions: in vivo, read-out: Vdss
Liver [25] = experiment: Metabolic stability in dog liver microsomes assessed as compound remaining in presence of UDPGA by RP-HPLC; type: ADME, Canis lupus familiaris, Microsome; procedure, shortened: as §4
[26] = AUC in Beagle dog at 15 mg/kg, po; type: ADME, organism-based, Canis lupus familiaris; parameters: dose 15 mg/kg, route oral; conditions: plasma
[27] = Oral bioavailability in Beagle dog at 15 mg/kg; type: ADME, organism-based, Canis lupus familiaris; conditions: in vivo
[28] = Plasma concentration in Beagle dog at 15 mg/kg, po after 12 hrs; type: ADME, organism-based, Canis lupus familiaris; parameters: dose 15 mg/kg, route oral

SMILES | EC50 [6] [nM] | EC50 [8] [nM] | Ki (Protease) [nM] | remaining at 5 µM [18] [%] | remaining at 5 µM [19] [%] | other results
CC(C)(C)NC(=O)[C@@H]1C[C@@H]2CCCC[C@@H]2CN1C[C@@H](O)[C@H](Cc1ccccc1)NC(=O)[C@H](CC(N)=O)NC(=O)c1ccc2ccccc2n1 | 50 | 7 | – | – | – | EC50 [1]: 158 nM; EC50 [2]: > 500 nM; EC50 [3]: > 500 nM; EC50 [4]: 97 nM; EC50 [5]: > 500 nM; EC50 [7]: > 500 nM; EC50 [9]: 1.9 nM; EC50 [10]: 141 nM
CC(C)CN(C[C@@H](O)[C@H](Cc1ccccc1)NC(=O)O[C@H]1CCOC1)S(=O)(=O)c1ccc(N)cc1 | 95 | 16 | 0.359 | – | – | EC50 [1]: 432 nM; Ratio EC50 [11]: 30; EC50 [2]: 143 nM; Ratio EC50 [12]: 25; EC50 [3]: 615 nM; Ratio EC50 [13]: 7; EC50 [4]: 350 nM; Ratio EC50 [14]: 10; EC50 [5]: 98 nM; EC50 [7]: 51 nM; Ratio EC50 [15]: 43; EC50 [9]: 14 nM; Ratio EC50 [16]: 12; Ratio EC50 [17]: 4; EC50 [10]: 165 nM
CCOc1ccc(C[C@H](NC(=O)c2cccc(N)c2Cl)[C@H](O)C(=O)N2CSC(C)(C)[C@H]2C(=O)NCc2c(C)cccc2C)cc1 | 66 | 20 | 0.152 | > 95 | 54 | –
COc1cccc(C[C@H](NC(=O)c2cccc(N)c2Cl)[C@H](O)C(=O)N2CSC(C)(C)[C@H]2C(=O)NCc2ccccc2C)c1 | 138 | 21 | 0.255 | 93 | 66 | –
Cc1ccccc1CNC(=O)[C@H]1N(C(=O)[C@@H](O)[C@H](Cc2ccc3c(c2)OCO3)NC(=O)c2cccc(N)c2Cl)CSC1(C)C | 77 | 20 | 0.163 | > 95 | 74 | –
CCOc1ccc(C[C@H](NC(=O)c2cccc(N)c2Cl)[C@H](O)C(=O)N2CSC(C)(C)[C@H]2C(=O)NCc2ccccc2C)cc1 | 35 | 6 | 0.31 | 89 | 65 | –
COc1cccc(C[C@H](NC(=O)c2cccc(N)c2Cl)[C@H](O)C(=O)N2CCC(C)(C)[C@H]2C(=O)NCc2c(C)cccc2C)c1 | 87 | 36 | 0.75 | > 95 | 83 | Cmax [20]: 5 µM; clearance [21]: 16.7 mL/min/kg; Tmax [22]: 1 h; Stability (Liver [23]): 69%; Vd [24]: 1.9 L/kg; Stability (Liver [25]): > 95%; AUC [26]: 36.7 µM·h; bioavailability [27]: 146%; concentration at 12 h [28]: 710 nM
COc1ccc(C[C@H](NC(=O)c2cccc(N)c2Cl)[C@H](O)C(=O)N2CSC(C)(C)[C@H]2C(=O)NCc2ccccc2C)cc1 | 88 | 18 | 0.311 | > 95 | 60 | –
Cc1cccc(C)c1CNC(=O)[C@H]1N(C(=O)[C@@H](O)[C@H](Cc2ccc3c(c2)OCO3)NC(=O)c2cccc(N)c2Cl)CSC1(C)C | 20 | 17 | 0.07 | > 95 | 53 | –

From ChEMBL document CHEMBL1143257, “Structure-activity relationships of novel HIV-1 protease inhibitors containing the 3-amino-2-chlorobenzoyl-allophenylnorstatine structure” (Bioorg Med Chem, 2008)
